Laboratory results published in ChEMBL document CHEMBL2429837, “Identification of cryptotanshinone as an inhibitor of oncogenic protein tyrosine phosphatase SHP2 (PTPN11)” (J Med Chem, 2013).

Assays:
[1] = biological target: T1, Tyrosine-protein phosphatase non-receptor type 11 (Homo sapiens, UniProt Q06124); experiment: Inhibition of GST-tagged SHP2 PTP domain (unknown origin) using phospho-EGFR Asp-Ala-Asp-Glu-Tyr[PO3H2]-Leu-Ile-Pro-Gln-Gln-Gly as substrate preincubated for 30 mins before substrate addition measured after 30 mins by phosphatase activity assay
T1 sequence (Q06124 whole entry): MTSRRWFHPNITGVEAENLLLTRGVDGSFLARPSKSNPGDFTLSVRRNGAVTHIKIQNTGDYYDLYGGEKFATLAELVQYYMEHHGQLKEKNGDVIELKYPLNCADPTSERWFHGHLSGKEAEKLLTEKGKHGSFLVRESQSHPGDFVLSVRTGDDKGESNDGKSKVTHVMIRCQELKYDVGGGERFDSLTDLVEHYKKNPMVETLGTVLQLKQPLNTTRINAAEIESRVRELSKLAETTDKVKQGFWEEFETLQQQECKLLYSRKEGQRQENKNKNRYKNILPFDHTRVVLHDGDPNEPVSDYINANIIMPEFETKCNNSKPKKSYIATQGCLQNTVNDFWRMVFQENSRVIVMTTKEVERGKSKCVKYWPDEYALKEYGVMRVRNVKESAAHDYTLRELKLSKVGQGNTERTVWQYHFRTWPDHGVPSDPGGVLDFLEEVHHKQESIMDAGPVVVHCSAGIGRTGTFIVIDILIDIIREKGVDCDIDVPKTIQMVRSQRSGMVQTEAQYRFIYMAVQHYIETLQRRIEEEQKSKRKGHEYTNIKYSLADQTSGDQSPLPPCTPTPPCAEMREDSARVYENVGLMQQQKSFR
Summary of the method: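 GST-SHP2 PTP domain fusion, purified in-house, 0.5 µg per reaction. Buffer 25 mM Tris-HCl pH 7.4, 50 mM NaCl, 5 mM DTT, 2.5 mM EDTA. Inhibitor pre-incubation at room temperature; substrate 0.2 mM final; reaction at 30°C. Free phosphate by Malachite Green, OD620 read after 10 min. IC50 from 6 (or 5) concentrations, three independent experiments.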

[2] = biological target: Tyrosine-protein phosphatase non-receptor type 11 (Homo sapiens, UniProt Q06124, E76K); experiment: Inhibition of GST-tagged full-length SHP2 E76K mutant (unknown origin) using phospho-EGFR Asp-Ala-Asp-Glu-Tyr[PO3H2]-Leu-Ile-Pro-Gln-Gln-Gly as substrate preincubated for 30 mins before substrate addition measured after 30 mins by phosphatase activity assay
Sequence of Tyrosine-protein phosphatase non-receptor type 11 (Homo sapiens, UniProt Q06124, E76K) (Q06124 as listed by the source E76K): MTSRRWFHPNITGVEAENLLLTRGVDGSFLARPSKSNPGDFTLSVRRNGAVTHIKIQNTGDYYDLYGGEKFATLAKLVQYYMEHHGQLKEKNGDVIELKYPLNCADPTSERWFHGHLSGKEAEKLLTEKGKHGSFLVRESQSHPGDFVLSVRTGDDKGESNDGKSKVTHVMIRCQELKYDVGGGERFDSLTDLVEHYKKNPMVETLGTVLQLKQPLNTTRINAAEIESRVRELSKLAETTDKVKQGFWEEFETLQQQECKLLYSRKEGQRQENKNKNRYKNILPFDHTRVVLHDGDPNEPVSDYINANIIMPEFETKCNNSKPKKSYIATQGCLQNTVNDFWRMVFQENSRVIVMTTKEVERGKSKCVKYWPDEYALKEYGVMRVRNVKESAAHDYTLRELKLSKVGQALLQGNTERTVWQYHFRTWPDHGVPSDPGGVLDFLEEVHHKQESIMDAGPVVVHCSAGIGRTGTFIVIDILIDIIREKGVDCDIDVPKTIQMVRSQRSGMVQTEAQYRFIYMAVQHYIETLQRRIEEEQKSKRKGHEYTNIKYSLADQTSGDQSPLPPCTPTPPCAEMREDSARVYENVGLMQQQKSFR

[3] = biological target: T1, Tyrosine-protein phosphatase non-receptor type 11; experiment: Inhibition of wild type GST-tagged full-length SHP2 (unknown origin) using phospho-EGFR Asp-Ala-Asp-Glu-Tyr[PO3H2]-Leu-Ile-Pro-Gln-Gln-Gly as substrate preincubated for 30 mins before substrate addition measured after 30 mins by phosphatase activity assay
Summary of the method: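 Wild-type full-length SHP2 was purified recombinant and run like the in-house GST-SHP2 assay. It was preincubated with compound 30 min at room temperature in Tris-HCl pH 7.4 buffer with NaCl, DTT and EDTA. Phospho-EGFR peptide was then added to 0.2 mM and incubated 30 min at 30°C, with Malachite Green read-out at OD620. Triplicates from one of three repeat experiments.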

[4] = biological target: T2, Tyrosine-protein phosphatase non-receptor type 9 (Homo sapiens, UniProt P43378); experiment: Inhibition of GST-tagged MEG2 (unknown origin) using phospho-EGFR Asp-Ala-Asp-Glu-Tyr[PO3H2]-Leu-Ile-Pro-Gln-Gln-Gly as substrate preincubated for 30 mins before substrate addition measured after 30 mins by phosphatase activity assay
T2 sequence (P43378 whole entry): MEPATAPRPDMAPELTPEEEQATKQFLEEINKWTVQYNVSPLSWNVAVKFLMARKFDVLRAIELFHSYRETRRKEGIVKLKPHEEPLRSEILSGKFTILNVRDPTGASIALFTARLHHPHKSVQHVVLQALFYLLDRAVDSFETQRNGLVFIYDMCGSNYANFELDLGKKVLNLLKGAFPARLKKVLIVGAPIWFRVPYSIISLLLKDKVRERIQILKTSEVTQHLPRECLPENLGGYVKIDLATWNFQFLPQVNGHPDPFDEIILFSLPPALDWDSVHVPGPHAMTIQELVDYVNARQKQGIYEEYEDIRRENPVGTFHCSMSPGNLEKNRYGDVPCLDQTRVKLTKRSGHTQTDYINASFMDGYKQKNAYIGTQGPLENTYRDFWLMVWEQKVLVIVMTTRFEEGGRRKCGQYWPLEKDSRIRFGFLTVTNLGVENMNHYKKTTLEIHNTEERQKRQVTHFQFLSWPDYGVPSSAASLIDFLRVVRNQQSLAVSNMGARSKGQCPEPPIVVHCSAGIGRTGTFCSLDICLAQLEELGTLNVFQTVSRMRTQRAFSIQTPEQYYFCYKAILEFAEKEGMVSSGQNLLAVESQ
Summary of the method: (§1)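 GST-fusion phosphatase, purified in-house or commercial (MEG2 purchased). Enzyme and compound preincubated 30 min at room temperature in 25 mM Tris-HCl pH 7.4, 50 mM NaCl, 5 mM DTT, 2.5 mM EDTA. EGFR pTyr1018 peptide then added to 0.2 mM final and incubated 30 min at 30°C. Released phosphate read with Malachite Green at OD620 after 10 min. IC50 from 6 concentrations, three independent experiments.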

[5] = biological target: T3, Tyrosine-protein phosphatase non-receptor type 1 (Homo sapiens, UniProt P18031); experiment: Inhibition of GST-tagged PTP1B (unknown origin) using phospho-EGFR Asp-Ala-Asp-Glu-Tyr[PO3H2]-Leu-Ile-Pro-Gln-Gln-Gly as substrate preincubated for 30 mins before substrate addition measured after 30 mins by phosphatase activity assay; summary of the method: as §1
T3 sequence (P18031 whole entry): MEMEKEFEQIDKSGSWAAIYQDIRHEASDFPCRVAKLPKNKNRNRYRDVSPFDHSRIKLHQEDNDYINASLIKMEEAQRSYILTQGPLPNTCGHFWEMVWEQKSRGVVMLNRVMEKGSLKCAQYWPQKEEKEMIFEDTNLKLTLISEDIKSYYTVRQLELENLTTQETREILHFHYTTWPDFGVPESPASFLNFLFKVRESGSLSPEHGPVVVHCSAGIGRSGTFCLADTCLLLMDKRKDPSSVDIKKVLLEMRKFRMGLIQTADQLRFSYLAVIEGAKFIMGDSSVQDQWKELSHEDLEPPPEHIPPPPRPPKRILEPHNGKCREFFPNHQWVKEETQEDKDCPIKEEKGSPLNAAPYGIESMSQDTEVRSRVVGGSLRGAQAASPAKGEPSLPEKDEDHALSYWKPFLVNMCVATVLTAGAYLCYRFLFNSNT

[6] = Growth inhibition of IL3-stimulated mouse BA/F3 cells after 48 hrs by CellTiter 96 assay; assay type: functional, cell-based; conditions: BaF3, 48 h
Summary of the method: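 Ba/F3 cells seeded 5 × 10^3 per well in RPMI-1640 with 10% FBS and mouse IL-3 (1.0 ng/mL), grown overnight, then exposed to compound or matching DMSO for 48 h. Viable cells counted by tetrazolium-based one-solution proliferation reagent. Triplicates per experiment, three experiments; mean±S.E.M.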

[7] = biological target: T4, Tyrosine-protein phosphatase non-receptor type 2 (Homo sapiens, UniProt P17706); experiment: Inhibition of GST-tagged TC-PTP (unknown origin) using phospho-EGFR Asp-Ala-Asp-Glu-Tyr[PO3H2]-Leu-Ile-Pro-Gln-Gln-Gly as substrate preincubated for 30 mins before substrate addition measured after 30 mins by phosphatase activity assay
T4 sequence (P17706 whole entry): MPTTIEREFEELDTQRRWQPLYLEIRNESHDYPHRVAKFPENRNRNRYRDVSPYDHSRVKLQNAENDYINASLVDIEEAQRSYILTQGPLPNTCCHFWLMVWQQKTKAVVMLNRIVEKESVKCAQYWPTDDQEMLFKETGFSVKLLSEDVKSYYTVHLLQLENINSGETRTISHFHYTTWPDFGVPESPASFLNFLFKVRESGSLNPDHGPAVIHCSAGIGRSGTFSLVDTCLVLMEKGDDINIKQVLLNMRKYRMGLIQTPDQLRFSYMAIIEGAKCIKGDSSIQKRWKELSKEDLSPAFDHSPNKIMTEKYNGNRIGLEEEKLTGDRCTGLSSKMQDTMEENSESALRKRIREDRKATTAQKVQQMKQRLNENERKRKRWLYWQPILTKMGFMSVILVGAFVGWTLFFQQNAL
Summary of the method: (§2)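 In-house SHP1 or purchased GST-CD45 cytoplasmic domain, GST-LAR, GST-TC-PTP preincubated with compound (6 concentrations) in 25 mM Tris-HCl pH 7.4, 50 mM NaCl, 5 mM DTT, 2.5 mM EDTA, room temperature 30 min. Phospho-EGFR pTyr1018 peptide added to 0.2 mM final, 30°C 30 min; released phosphate by Malachite Green, OD620. Three independent experiments.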

[8] = biological target: T5, Receptor-type tyrosine-protein phosphatase C (Homo sapiens, UniProt P08575); experiment: Inhibition of GST-tagged CD45 (unknown origin) using phospho-EGFR Asp-Ala-Asp-Glu-Tyr[PO3H2]-Leu-Ile-Pro-Gln-Gln-Gly as substrate preincubated for 30 mins before substrate addition measured after 30 mins by phosphatase activity assay; summary of the method: as §2
T5 sequence (P08575 whole entry): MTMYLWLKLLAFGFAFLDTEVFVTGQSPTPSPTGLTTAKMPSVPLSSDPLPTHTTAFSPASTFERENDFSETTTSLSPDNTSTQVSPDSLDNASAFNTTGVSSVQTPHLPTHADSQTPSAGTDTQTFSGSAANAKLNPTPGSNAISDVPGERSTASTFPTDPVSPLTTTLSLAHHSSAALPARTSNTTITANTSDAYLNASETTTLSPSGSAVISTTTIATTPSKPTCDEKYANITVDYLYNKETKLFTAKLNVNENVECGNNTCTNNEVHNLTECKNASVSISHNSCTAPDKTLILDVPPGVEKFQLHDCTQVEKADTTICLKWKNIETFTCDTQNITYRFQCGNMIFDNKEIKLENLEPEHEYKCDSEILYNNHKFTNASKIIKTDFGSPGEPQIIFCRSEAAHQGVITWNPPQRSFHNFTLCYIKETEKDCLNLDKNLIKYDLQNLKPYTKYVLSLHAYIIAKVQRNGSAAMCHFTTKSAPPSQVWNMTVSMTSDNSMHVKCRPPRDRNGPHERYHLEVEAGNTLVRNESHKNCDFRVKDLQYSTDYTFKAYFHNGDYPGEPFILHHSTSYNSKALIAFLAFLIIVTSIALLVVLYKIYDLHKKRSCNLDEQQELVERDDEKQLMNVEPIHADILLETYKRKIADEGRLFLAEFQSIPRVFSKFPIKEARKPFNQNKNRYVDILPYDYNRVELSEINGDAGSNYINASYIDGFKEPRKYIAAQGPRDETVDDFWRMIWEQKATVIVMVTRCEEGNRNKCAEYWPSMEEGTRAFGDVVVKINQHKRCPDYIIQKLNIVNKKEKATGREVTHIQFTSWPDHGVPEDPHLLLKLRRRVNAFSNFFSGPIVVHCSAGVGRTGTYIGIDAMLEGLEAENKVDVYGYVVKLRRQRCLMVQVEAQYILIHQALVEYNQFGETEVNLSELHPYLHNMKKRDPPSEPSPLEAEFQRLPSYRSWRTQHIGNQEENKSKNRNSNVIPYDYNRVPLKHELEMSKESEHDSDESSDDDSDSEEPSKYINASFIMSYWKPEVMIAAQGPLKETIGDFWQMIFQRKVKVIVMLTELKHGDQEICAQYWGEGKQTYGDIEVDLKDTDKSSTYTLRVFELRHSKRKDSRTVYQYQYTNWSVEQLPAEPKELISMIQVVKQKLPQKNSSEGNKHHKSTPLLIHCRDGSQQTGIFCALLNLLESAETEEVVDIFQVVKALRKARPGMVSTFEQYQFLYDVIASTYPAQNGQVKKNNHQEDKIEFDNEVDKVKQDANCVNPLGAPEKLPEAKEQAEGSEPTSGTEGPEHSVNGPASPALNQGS

[9] = biological target: Tyrosine-protein phosphatase non-receptor type 6 (Homo sapiens, UniProt P29350); experiment: Inhibition of GST-tagged SHP1 PTP domain (unknown origin) using phospho-EGFR Asp-Ala-Asp-Glu-Tyr[PO3H2]-Leu-Ile-Pro-Gln-Gln-Gly as substrate preincubated for 30 mins before substrate addition measured after 30 mins by phosphatase activity assay; summary of the method: as §2
Sequence of Tyrosine-protein phosphatase non-receptor type 6 (P29350 whole entry, the tested form may be a part): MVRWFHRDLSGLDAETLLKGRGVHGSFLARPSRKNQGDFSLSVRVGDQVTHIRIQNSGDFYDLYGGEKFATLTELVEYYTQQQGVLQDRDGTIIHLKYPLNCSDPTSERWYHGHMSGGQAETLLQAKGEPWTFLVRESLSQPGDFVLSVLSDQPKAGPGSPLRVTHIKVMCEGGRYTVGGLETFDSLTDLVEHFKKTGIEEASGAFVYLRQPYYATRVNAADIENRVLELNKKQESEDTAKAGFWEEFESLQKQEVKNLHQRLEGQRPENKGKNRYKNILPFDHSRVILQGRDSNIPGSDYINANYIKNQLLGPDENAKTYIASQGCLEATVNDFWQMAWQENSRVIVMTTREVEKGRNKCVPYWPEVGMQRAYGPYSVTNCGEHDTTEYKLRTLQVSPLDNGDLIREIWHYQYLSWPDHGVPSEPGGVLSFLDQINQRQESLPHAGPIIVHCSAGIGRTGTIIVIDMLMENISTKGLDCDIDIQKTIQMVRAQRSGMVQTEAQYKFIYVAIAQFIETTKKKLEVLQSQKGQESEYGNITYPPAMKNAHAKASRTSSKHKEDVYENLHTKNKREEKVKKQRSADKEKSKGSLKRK

[10] = biological target: Receptor-type tyrosine-protein phosphatase F (Homo sapiens, UniProt P10586); experiment: Inhibition of GST-tagged LAR (unknown origin) using phospho-EGFR Asp-Ala-Asp-Glu-Tyr[PO3H2]-Leu-Ile-Pro-Gln-Gln-Gly as substrate preincubated for 30 mins before substrate addition measured after 30 mins by phosphatase activity assay; summary of the method: as §2
Sequence of Receptor-type tyrosine-protein phosphatase F (P10586 whole entry): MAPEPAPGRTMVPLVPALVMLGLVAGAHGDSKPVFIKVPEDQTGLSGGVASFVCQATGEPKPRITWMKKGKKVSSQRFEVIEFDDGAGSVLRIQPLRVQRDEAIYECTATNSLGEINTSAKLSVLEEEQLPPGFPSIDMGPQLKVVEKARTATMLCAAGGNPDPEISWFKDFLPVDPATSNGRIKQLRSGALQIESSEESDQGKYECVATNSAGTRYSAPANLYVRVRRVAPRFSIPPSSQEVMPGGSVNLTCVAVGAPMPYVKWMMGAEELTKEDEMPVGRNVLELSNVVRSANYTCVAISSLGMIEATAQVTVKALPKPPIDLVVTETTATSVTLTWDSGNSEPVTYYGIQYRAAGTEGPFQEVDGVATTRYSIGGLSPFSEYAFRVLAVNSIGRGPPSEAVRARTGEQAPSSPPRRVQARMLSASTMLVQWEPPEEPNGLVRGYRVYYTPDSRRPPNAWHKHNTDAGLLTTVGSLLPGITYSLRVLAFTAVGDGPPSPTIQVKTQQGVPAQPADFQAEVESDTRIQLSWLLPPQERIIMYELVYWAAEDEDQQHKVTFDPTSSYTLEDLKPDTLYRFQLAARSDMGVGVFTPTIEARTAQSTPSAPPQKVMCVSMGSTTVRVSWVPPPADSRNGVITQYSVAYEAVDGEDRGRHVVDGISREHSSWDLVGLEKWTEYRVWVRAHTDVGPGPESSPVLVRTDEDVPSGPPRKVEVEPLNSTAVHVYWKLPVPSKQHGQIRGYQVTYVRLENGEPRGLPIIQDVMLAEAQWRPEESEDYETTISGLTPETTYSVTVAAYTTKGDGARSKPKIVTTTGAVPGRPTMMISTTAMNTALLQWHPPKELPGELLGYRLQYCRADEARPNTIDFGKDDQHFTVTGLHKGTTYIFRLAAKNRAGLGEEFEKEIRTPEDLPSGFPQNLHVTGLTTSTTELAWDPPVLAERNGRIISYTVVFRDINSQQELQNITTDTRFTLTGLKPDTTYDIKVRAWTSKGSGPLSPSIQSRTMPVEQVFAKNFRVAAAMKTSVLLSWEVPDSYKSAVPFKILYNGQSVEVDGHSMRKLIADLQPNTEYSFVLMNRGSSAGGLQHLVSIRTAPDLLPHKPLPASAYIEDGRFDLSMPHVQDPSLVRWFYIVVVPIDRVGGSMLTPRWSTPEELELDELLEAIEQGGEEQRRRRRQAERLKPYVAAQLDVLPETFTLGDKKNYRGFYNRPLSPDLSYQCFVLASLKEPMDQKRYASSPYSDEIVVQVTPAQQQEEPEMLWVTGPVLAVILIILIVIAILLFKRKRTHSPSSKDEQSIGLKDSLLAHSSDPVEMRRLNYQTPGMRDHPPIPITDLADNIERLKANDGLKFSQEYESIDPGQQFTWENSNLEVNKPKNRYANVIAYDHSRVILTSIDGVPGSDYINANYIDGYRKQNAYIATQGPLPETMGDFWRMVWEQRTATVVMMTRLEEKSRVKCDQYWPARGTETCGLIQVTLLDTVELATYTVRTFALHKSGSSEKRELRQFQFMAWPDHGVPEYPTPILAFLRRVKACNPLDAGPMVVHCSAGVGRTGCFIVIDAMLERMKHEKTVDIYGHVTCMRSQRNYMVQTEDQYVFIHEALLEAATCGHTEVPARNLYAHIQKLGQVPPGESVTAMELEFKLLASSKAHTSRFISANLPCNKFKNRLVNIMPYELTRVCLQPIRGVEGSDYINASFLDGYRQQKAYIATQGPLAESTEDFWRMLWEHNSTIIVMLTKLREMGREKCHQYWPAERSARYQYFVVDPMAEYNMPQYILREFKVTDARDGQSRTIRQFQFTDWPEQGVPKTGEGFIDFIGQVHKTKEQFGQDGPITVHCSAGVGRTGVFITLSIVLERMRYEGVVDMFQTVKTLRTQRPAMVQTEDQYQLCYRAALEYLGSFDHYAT

Compound	IC50 [1] [µM]	IC50 [2] [µM]	IC50 [3] [µM]	IC50 [4] [µM]	IC50 [5] [µM]	IC50 [6] [µM]	IC50 [7] [µM]	IC50 [8] [µM]	IC50 [9] [µM]	IC50 [10] [µM]
C[C@H]1COC2=C1C(=O)C(=O)c1c2ccc2c1CCCC2(C)C [CRYPTOTANSHINONE]	22.5	23.9	45.2	59.4	33.5	17.2	55.7	41.4	39.5	36.9
Cc1cccc2c3c(ccc12)C1=C(C(=O)C3=O)[C@@H](C)CO1 [DIHYDROTANSHINONE I]	3.94								3.67	
Cc1coc2c1C(=O)C(=O)c1c-2ccc2c1CCCC2(C)C [TANSHINONE IIA]	2.59								2.14	
Cc1coc2c1C(=O)C(=O)c1c-2ccc2c(C)cccc12 [TANSHINONE I]	2.57								1.97	
